In ChEMBL document CHEMBL1926565, “Synthesis, antiproliferative activities and telomerase inhibition evaluation of novel asymmetrical 1,2-disubstituted amidoanthraquinone derivatives” (Eur J Med Chem, 2012):

Assays:
Type in all cases: functional
[1] = test system: OVCAR-3; test: Anticancer activity against human OVCAR3 cells; conditions: for CC50: read-out: LC50 (the source's name)
Summary of the method: (§1)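 NCI 60-human-tumour-cell-line panel. Selected analogues were first run at one dose, then some were carried into multi-dose testing. GI50 (50% growth inhibition), TGI (total growth inhibition) and LC50 (50% cell kill) were read as values interpolated where the dose–response curves cross these levels.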

[2] = test system: MCF7; test: Anticancer activity against human MCF7 cells; conditions: for CC50: read-out: LC50 (the source's name); summary of the method: as §1
[3] = test system: T47D; test: Anticancer activity against human T47D cells; conditions: for CC50: read-out: LC50 (the source's name)
[4] = test system: SK-MEL-5; test: Anticancer activity against human SK-MEL-5 cells; conditions: for CC50: read-out: LC50 (the source's name); summary of the method: as §1
[5] = test system: RXF 393; test: Anticancer activity against human RXF393 cells; conditions: for CC50: read-out: LC50 (the source's name); summary of the method: as §1
[6] = test system: OVCAR-8; test: Anticancer activity against human OVCAR8 cells; conditions: for CC50: read-out: LC50 (the source's name); summary of the method: as §1
[7] = test system: SK-MEL-2; test: Anticancer activity against human SK-MEL-2 cells; conditions: for CC50: read-out: LC50 (the source's name); summary of the method: as §1
[8] = test system: A549; test: Anticancer activity against human A549 cells; conditions: for CC50: read-out: LC50 (the source's name); summary of the method: as §1
[9] = test system: HT-29; test: Anticancer activity against human HT-29 cells; conditions: for CC50: read-out: LC50 (the source's name); summary of the method: as §1
[10] = test system: 786-0; test: Anticancer activity against human 786-0 cells; conditions: for CC50: read-out: LC50 (the source's name); summary of the method: as §1
[11] = test system: NCI-H226; test: Anticancer activity against human NCI-H226 cells; conditions: for CC50: read-out: LC50 (the source's name); summary of the method: as §1
[12] = test system: UACC-257; test: Anticancer activity against human UACC257 cells; conditions: for CC50: read-out: LC50 (the source's name)
[13] = test system: HCC 2998; test: Anticancer activity against human HCC2998 cells; conditions: for CC50: read-out: LC50 (the source's name); summary of the method: as §1
[14] = test system: PC-3; test: Anticancer activity against human PC3 cells; conditions: for CC50: read-out: LC50 (the source's name); summary of the method: as §1
[15] = test system: NCI-H460; test: Anticancer activity against human NCI-H460 cells; summary of the method: as §1
[16] = test system: NCI/ADR-RES; test: Anticancer activity against human NCI/ADR-RES cells; conditions: for CC50: read-out: LC50 (the source's name); summary of the method: as §1
[17] = test system: ACHN; test: Anticancer activity against human ACHN cells; conditions: for CC50: read-out: LC50 (the source's name); summary of the method: as §1
[18] = test system: UO-31; test: Anticancer activity against human UO31 cells; conditions: for CC50: read-out: LC50 (the source's name)
[19] = test system: SR; test: Anticancer activity against human SR cells; summary of the method: as §1
[20] = test system: SK-OV-3; test: Anticancer activity against human SKOV3 cells; conditions: for CC50: read-out: LC50 (the source's name); summary of the method: as §1
[21] = test system: Malme-3M; test: Anticancer activity against human MALME-3M cells; conditions: for CC50: read-out: LC50 (the source's name)
Summary of the method: (§2)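 Tested by the NCI in its 60-human-tumour-cell-line panel. Dose-response curves were run, and GI₅₀ (50% growth inhibition), TGI (total growth inhibition) and LC₅₀ (50% cell killing) were read as interpolated concentrations where the curves cross those levels.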

[22] = test system: A498; test: Anticancer activity against human A498 cells; conditions: for CC50: read-out: LC50 (the source's name); summary of the method: as §1
[23] = Anticancer activity against human Hs 578T cells; conditions: for CC50: read-out: LC50 (the source's name); summary of the method: as §1
[24] = test system: MDA-MB-468; test: Anticancer activity against human MDA-MB-468 cells; conditions: for CC50: read-out: LC50 (the source's name); summary of the method: as §1
[25] = test system: MDA-MB-435; test: Anticancer activity against human MDA-MB-435 cells; conditions: for CC50: read-out: LC50 (the source's name); summary of the method: as §1
[26] = test system: SF-295; test: Anticancer activity against human SF295 cells; conditions: for CC50: read-out: LC50 (the source's name); summary of the method: as §1
[27] = test system: RPMI-8226; test: Cytotoxicity against human RPMI8226 cells assessed as cellular growth at 10 uM
Summary of the method: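 Single-dose screen run by the NCI across its 60-human-tumour-cell-line panel; growth recorded for each cell line.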

[28] = test system: SF-539; test: Anticancer activity against human SF539 cells; conditions: read-out: LC50 (the source's name); summary of the method: as §1
[29] = test system: HL-60(TB); test: Anticancer activity against human HL-60(TB) cells; summary of the method: as §2
[30] = test system: MOLT-4; test: Anticancer activity against human MOLT4 cells; summary of the method: as §1
[31] = test system: CCRF-CEM; test: Anticancer activity against human CCRF-CEM cells; summary of the method: as §1
[32] = read-out: LC50 (the source's name)

In the case of Cc1ccc(C(=O)Nc2c(NC(=O)CN3CCN(C)CC3)ccc3c2C(=O)c2ccccc2C3=O)cc1, the GI50 [1] is reported as 2.43 µM, the CC50 [1] is reported as greater than 100 µM and the GI50 [2] is reported as 3.13 µM. The TGI [2] was greater than 100 µM, the CC50 [2] was greater than 100 µM and the GI50 [3] was 2.62 µM. For the same compound, the CC50 [3] was greater than 100 µM, the GI50 [4] was 1.94 µM and the CC50 [4] was greater than 100 µM. The TGI [5] was greater than 100 µM, the CC50 [5] was greater than 100 µM and the GI50 [6] was greater than 100 µM. It also gave a TGI [6] greater than 100 µM, a CC50 [6] greater than 100 µM and a GI50 [7] greater than 100 µM. It also gave a TGI [7] greater than 100 µM, a CC50 [7] greater than 100 µM and a TGI [8] greater than 100 µM. For the same compound, the CC50 [8] was greater than 100 µM, the GI50 [9] was 3.09 µM and the TGI [9] was greater than 100 µM. For the same compound, the CC50 [9] was greater than 100 µM, the GI50 [10] was 5.61 µM and the TGI [10] was greater than 100 µM. It also gave a CC50 [10] greater than 100 µM, a GI50 [11] greater than 100 µM and a TGI [11] greater than 100 µM. The CC50 [11] was greater than 100 µM, the GI50 [12] was 2.23 µM and the TGI [12] was 5.81 µM. For the same compound, the CC50 [12] was greater than 100 µM, the GI50 [13] was 3 µM and the TGI [13] was greater than 100 µM. The CC50 [13] was greater than 100 µM, the TGI [14] was greater than 100 µM and the CC50 [14] was greater than 100 µM. For the same compound, the GI50 [15] was 3.36 µM, the LC50 (50% cell kill) [15] was greater than 100 µM and the TGI [15] was greater than 100 µM. The TGI [16] was greater than 100 µM, the CC50 [16] was greater than 100 µM and the TGI [17] was greater than 100 µM. It also gave a CC50 [17] greater than 100 µM, a TGI [18] greater than 100 µM and a CC50 [18] greater than 100 µM. The LC50 [19] was greater than 100 µM, the TGI [19] was 4.65 µM and the GI50 [20] was greater than 100 µM. It also gave a TGI [20] greater than 100 µM, a CC50 [20] greater than 100 µM and a CC50 [21] greater than 100 µM. For the same compound, the GI50 [22] was greater than 100 µM, the TGI [22] was greater than 100 µM and the CC50 [22] was greater than 100 µM. It also gave a GI50 [23] greater than 100 µM, a TGI [23] greater than 100 µM and a CC50 [23] greater than 100 µM. The GI50 [24] was 2.58 µM, the TGI [24] was greater than 100 µM and the CC50 [24] was greater than 100 µM. It also gave a GI50 [25] of 3.13 µM, a TGI [25] greater than 100 µM and a CC50 [25] greater than 100 µM. It also gave a GI50 [26] greater than 100 µM, a TGI [26] greater than 100 µM and a CC50 [26] greater than 100 µM.

With Cc1ccc(C(=O)Nc2ccc3c(c2NC(=O)c2ccc(C)cc2)C(=O)c2ccccc2C3=O)cc1 the Activity [27] was 101.77%.

For Cc1ccc(C(=O)Nc2c(NC(=O)CCl)ccc3c2C(=O)c2ccccc2C3=O)cc1, the GI50 [1] was 1.35 µM, the TGI [1] was 3.54 µM and the CC50 [1] was 15.2 µM. For the same compound, the GI50 [2] was 1.12 µM, the TGI [2] was 4.95 µM and the CC50 [2] was greater than 50 µM. For the same compound, the GI50 [3] was 1.19 µM, the TGI [3] was 4.04 µM and the CC50 [3] was 46.3 µM. For the same compound, the CC50 [28] was 25.1 µM, the GI50 [4] was 0.83 µM and the TGI [4] was 1.53 µM. For the same compound, the CC50 [4] was 2.83 µM, the GI50 [29] was 6.14 µM and the TGI [29] was 24.6 µM. The CC50 [29, 32] was greater than 50 µM, the GI50 [30] was 2.29 µM and the TGI [30] was 2.95 µM. For the same compound, the CC50 [30, 32] was greater than 50 µM, the GI50 [5] was 7.84 µM and the TGI [5] was 16.5 µM. The CC50 [5] was 34.6 µM, the GI50 [6] was 3.32 µM and the TGI [6] was 28.5 µM. The CC50 [6] was greater than 50 µM, the GI50 [7] was 1.34 µM and the TGI [7] was 4.4 µM. For the same compound, the CC50 [7] was greater than 50 µM, the GI50 [8] was 12.3 µM and the TGI [8] was 29.2 µM. The CC50 [8] was greater than 50 µM, the CC50 [9] was greater than 50 µM and the GI50 [10] was 9.48 µM. For the same compound, the TGI [10] was 17.2 µM, the CC50 [10] was 31.2 µM and the GI50 [31] was 2.54 µM. For the same compound, the TGI [31] was greater than 50 µM, the CC50 [31, 32] was greater than 50 µM and the GI50 [11] was 8.81 µM. It also gave a TGI [11] of 20.8 µM, a CC50 [11] of 49.1 µM and a GI50 [12] of 1.61 µM. For the same compound, the TGI [12] was 6.27 µM, the CC50 [12] was 24.3 µM and the CC50 [13] was 29.4 µM. It also gave a GI50 [14] of 6.54 µM, a TGI [14] of 15.4 µM and a CC50 [14] of 36.5 µM. For the same compound, the GI50 [15] was 5.81 µM, the LC50 (50% cell kill) [15] was 34.1 µM and the TGI [15] was 14.1 µM. It also gave a GI50 [16] of 9.46 µM, a TGI [16] of 30.7 µM and a CC50 [16] greater than 50 µM. The GI50 [17] was 7.18 µM, the TGI [17] was 14.3 µM and the CC50 [17] was 28.6 µM. It also gave a CC50 [18] of 41.3 µM, a GI50 [19] of 1.59 µM and an LC50 [19] greater than 50 µM. For the same compound, the TGI [19] was greater than 50 µM, the GI50 [20] was 13.2 µM and the TGI [20] was 35.9 µM. It also gave a CC50 [20] greater than 50 µM, a GI50 [21] of 5.89 µM and a TGI [21] of 15.6 µM. The CC50 [21] was 41.1 µM, the GI50 [22] was 9.87 µM and the TGI [22] was 22.5 µM. For the same compound, the CC50 [22] was greater than 50 µM, the GI50 [23] was 1.64 µM and the TGI [23] was 9.12 µM. It also gave a CC50 [23] greater than 50 µM, a GI50 [24] of 0.83 µM and a TGI [24] of 1.82 µM. The CC50 [24] was 3.98 µM, the GI50 [25] was 5.73 µM and the TGI [25] was 19.5 µM. It also gave a CC50 [25] greater than 50 µM and a CC50 [26] of 42.2 µM.
